Laboratory results from ChEMBL document CHEMBL4602710 (ACS Med Chem Lett, 2020).
Converted amounts (≈) assume the structure as drawn. The source made the active and inactive calls. The rule behind the calls is not given here.

Assays:
[1] = AUC in dog pretreated with famotidine; format: ADME, Canis lupus familiaris; conditions: in vivo
[2] = Solubility of compound at pH 2; format: physicochemical; conditions: buffer
Hepatocyte [3] = experiment: Apparent clearance in monkey hepatocytes; format: ADME, cell-based, Macaca mulatta; conditions: rhesus monkey
[4] = AUC in human at 45 mg, po administered as single dose; format: ADME, organism-based; conditions: in vivo
Summary of the method: (§1)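 Healthy human volunteers given a single oral 45 mg dose, either without pretreatment or after pretreatment with 20 mg omeprazole; plasma AUC compared.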

[5] = Half life in dog at 1 mg/kg, iv or 5 mg/kg, po; format: ADME, organism-based, Canis lupus familiaris; conditions: in vivo
[6] = Fraction unbound in monkey plasma; format: ADME, cell-free, Macaca mulatta; conditions: rhesus monkey
[7] = Solubility of compound at pH 7.4; format: physicochemical; conditions: buffer
[8] = Clearance in rat at 1 mg/kg, iv or 5 mg/kg, po; format: ADME, organism-based; conditions: in vivo
[9] = Fraction unbound in rat plasma; format: ADME, cell-free
[10] = Half life in monkey at 1 mg/kg, iv or 5 mg/kg, po; format: ADME, organism-based, Macaca mulatta; conditions: rhesus monkey, in vivo
[11] = Distribution coefficient, logD of compound; format: physicochemical; conditions: octanol/water
[12] = Clearance in monkey at 1 mg/kg, iv or 5 mg/kg, po; format: ADME, organism-based, Macaca mulatta; conditions: rhesus monkey, in vivo
Hepatocyte [13] = experiment: Apparent clearance in dog hepatocytes; format: ADME, cell-based, Canis lupus familiaris
[14] = Half life in rat at 1 mg/kg, iv or 5 mg/kg, po; format: ADME, organism-based; conditions: in vivo
[15] = Fraction unbound in dog plasma; format: ADME, cell-free, Canis lupus familiaris
[16] = Oral bioavailability in dog at 5 mg/kg; format: ADME, organism-based, Canis lupus familiaris; conditions: in vivo
[17] = Volume of distribution at steady state in rat at 1 mg/kg, iv or 5 mg/kg, po; format: ADME, organism-based; conditions: in vivo, read-out: Vdss
[18] = Volume of distribution at steady state in dog at 1 mg/kg, iv or 5 mg/kg, po; format: ADME, organism-based, Canis lupus familiaris; conditions: in vivo, read-out: Vdss
[19] = Volume of distribution at steady state in monkey at 1 mg/kg, iv or 5 mg/kg, po; format: ADME, organism-based, Macaca mulatta; conditions: rhesus monkey, in vivo, read-out: Vdss
[20] = AUC in human at 45 mg, po administered as single dose pretreated with omeprazole; format: ADME, organism-based; conditions: in vivo; summary of the method: as §1
[21] = Fraction unbound in human plasma; format: ADME, cell-free
[22] = Oral bioavailability in rat at 5 mg/kg; format: ADME, organism-based; conditions: in vivo
[23] = molecular target: Tyrosine-protein kinase JAK2 (Homo sapiens, UniProt O60674); experiment: Inhibition of wild-type human partial length JAK2 JH1 catalytic domain (A829 to G1132 residues) expressed in mammalian expression system by Kinomescan method
[24] = Oral bioavailability in monkey at 5 mg/kg; format: ADME, organism-based, Macaca mulatta; conditions: rhesus monkey, in vivo
[25] = Apparent clearance in rat hepatocytes; format: ADME, cell-based, Hepatocyte
Mus musculus [26] = experiment: Protective activity in NZBWF1/J mouse SLE model assessed as increase in animal survival rate at 0.25%, po administered daily for 12 weeks measured at week 40; format: functional, organism-based
Summary of the method: (§2)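 Spontaneous lupus model in NZB/W F1 mice, treated for 12 weeks. Proteinuria score followed from weeks 28–40; survival assessed at week 40.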

[27] = Half life at steady state in human at 2 to 50 mg administered once daily; format: ADME; conditions: in vivo, read-out: t1/2ss
[28] = Clearance in human liver microsomes; format: ADME, Microsome
[29] = Clearance in dog at 1 mg/kg, iv or 5 mg/kg, po; format: ADME, organism-based, Canis lupus familiaris; conditions: in vivo
Mus musculus [30] = experiment: Protective activity in NZBWF1/J mouse SLE model assessed as reduction in proteinuria at 0.25%, po administered daily for 12 weeks measured weekly from week 28-40; format: functional, organism-based; summary of the method: as §2
[31] = Toxicity in human assessed as adverse events at 2 to 50 mg administered as single dose; conditions: in vivo
Summary of the method: (§3)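 Healthy human volunteers received single doses of 2–50 mg or multiple doses of 15–50 mg; adverse events and laboratory abnormalities recorded.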

[32] = Toxicity in human assessed as clinical abnormalities at 15 to 50 mg administered as multiple doses; conditions: in vivo; summary of the method: as §3
[33] = AUC in dog pretreated with pentagastrin; format: ADME, Canis lupus familiaris; conditions: in vivo
[34] = Apparent clearance in human hepatocytes; format: ADME, cell-based, Hepatocyte
[35] = Toxicity in human assessed as clinical abnormalities at 2 to 50 mg administered as single dose; conditions: in vivo; summary of the method: as §3
[36] = Toxicity in human assessed as adverse events at 15 to 50 mg administered as multiple doses; conditions: in vivo; summary of the method: as §3
[37] = Efflux ratio of apparent permeability of compound in human Caco2 cells; format: ADME, cell-based; conditions: Caco-2
[38] = Apparent permeability of compound in human Caco2 cells; format: ADME, cell-based; conditions: Caco-2
[39] = molecular target: T1, Tyrosine-protein kinase SYK (Homo sapiens, UniProt P43405); experiment: Inhibition of SYK (unknown origin) using XL665-labeled peptide as substrate in presence of ATP measured after 30 mins by TR-FRET assay
[40] = molecular target: T1, Tyrosine-protein kinase SYK; experiment: Inhibition of SYK in human whole blood assessed as reduction in anti-FCepsilonR1 mAb-induced basophil activation by measuring decrease in CD63 surface expression incubated for 60 mins followed by anti-FCepsilonR1 mAb stimulation for 20 mins by flow cytometry analysis; format: tissue-based
[41] = molecular target: T1, Tyrosine-protein kinase SYK; experiment: Inhibition of SYK in human Ramos cells assessed as reduction in antihuman IgM F(ab)2-induced phosphorylation of BLNK at Y96 residue preincubated for 1 hr followed by antihuman IgM F(ab)2 stimulation for 5 mins by MSD high bind plate assay; format: cell-based

Sequence of Tyrosine-protein kinase JAK2 (O60674 whole entry, the tested form may be a part): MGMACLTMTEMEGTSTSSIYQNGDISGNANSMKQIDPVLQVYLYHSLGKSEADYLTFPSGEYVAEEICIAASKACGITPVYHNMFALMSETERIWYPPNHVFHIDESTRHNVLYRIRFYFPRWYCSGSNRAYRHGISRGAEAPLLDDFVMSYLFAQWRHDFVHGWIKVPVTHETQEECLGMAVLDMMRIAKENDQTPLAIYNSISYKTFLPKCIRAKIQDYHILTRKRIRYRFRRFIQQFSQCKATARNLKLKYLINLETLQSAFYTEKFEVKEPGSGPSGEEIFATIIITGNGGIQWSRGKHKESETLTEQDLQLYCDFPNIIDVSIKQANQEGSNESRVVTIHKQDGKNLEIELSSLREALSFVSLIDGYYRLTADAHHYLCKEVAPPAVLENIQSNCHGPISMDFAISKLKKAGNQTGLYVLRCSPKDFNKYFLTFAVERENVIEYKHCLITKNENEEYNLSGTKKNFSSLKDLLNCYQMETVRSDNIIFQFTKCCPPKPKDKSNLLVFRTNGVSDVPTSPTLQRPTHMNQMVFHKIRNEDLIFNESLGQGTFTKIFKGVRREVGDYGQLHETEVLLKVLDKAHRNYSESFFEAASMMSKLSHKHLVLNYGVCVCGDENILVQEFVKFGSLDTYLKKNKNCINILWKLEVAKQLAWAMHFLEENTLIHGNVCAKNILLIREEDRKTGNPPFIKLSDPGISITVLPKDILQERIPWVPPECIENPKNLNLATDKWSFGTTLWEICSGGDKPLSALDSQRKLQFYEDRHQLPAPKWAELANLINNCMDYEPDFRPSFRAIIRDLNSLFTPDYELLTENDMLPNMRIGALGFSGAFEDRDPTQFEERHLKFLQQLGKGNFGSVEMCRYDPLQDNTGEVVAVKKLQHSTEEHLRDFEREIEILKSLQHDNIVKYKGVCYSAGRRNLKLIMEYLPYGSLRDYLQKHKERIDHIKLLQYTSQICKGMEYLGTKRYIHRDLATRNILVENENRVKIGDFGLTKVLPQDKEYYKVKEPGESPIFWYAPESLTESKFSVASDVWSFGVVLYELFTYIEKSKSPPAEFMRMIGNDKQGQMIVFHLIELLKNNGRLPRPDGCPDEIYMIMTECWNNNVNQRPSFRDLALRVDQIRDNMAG

For `Nc1cncc(-c2cn3ccnc3c(Nc3ccc(N4CCN(C5COC5)CC4)cc3)n2)n1` [LANRAPLENIB], the AUC [1] was 10.2 µM·h, the solubility [2] was over 100 µM and the “CLH(app)” value (Hepatocyte [3]) was 4.67 mL/min/kg. It also gave an AUC [4] of 6.19 µM·h, a half-life [5] of 5.3 h and a fraction unbound [6] of 0.322. The solubility [7] was 99 µM (≈ 43.9 µg/mL), the clearance [8] was 29.5 mL/min/kg and the fraction unbound [9] was 0.118. For the same compound, the half-life [10] was 2.3 h, the logD [11] was 1.3 and the clearance [12] was 9.67 mL/min/kg. The “CLH(app)” value (Hepatocyte [13]) was 4.67 mL/min/kg, the half-life [14] was 3.7 h and the fraction unbound [15] was 0.385. For the same compound, the bioavailability [16] was 100%, the Vd [17] was 2.5 L/kg and the Vd [18] was 1.6 L/kg. The Vd [19] was 1.3 L/kg, the AUC [20] was 6.46 µM·h and the fraction unbound [21] was 0.204. It also gave a bioavailability [22] of 60%, an IC50 [23] of 0.12 µM and a bioavailability [24] of 100%. The “CLH(app)” value [25] was 23.3 mL/min/kg, the Activity (Mus musculus [26]) was “Active” and the half-life [27] was 21.3 to 24.6 h. For the same compound, the CLhep predicted [28] was under 1.83 mL/min/kg, the clearance [29] was 5.5 mL/min/kg and the Activity (Mus musculus [30]) was “Active”. For the same compound, the Activity [31] was “Non-Toxic”, the Activity [32] was “Non-Toxic” and the AUC [33] was 8.8 µM·h. The “CLH(app)” value [34] was 0.83 mL/min/kg, the Activity [35] was “Non-Toxic” and the Activity [36] was “Non-Toxic”.
`c1cn2cc(-c3cnc4c(n3)NCCO4)nc(Nc3ccc(N4CCN(C5COC5)CC4)cc3)c2n1` gave a solubility [2] of over 100 µM, an efflux ratio [37] of 3 and a solubility [7] of 99 µM (≈ 48.1 µg/mL). For the same compound, the Papp [38] was 11 ×10⁻⁶ cm/s, the bioavailability [22] was 21% and the CLhep predicted [28] was under 1.83 mL/min/kg. It also gave an IC50 [39] of 0.0078 µM, an EC50 [40] of 0.079 µM and an EC50 [41] of 0.086 µM.
`c1cn2cc(-c3ccc4nc[nH]c4c3)nc(Nc3ccc(N4CCN(C5COC5)CC4)cc3)c2n1` showed a solubility [2] of over 100 µM, an efflux ratio [37] of 38 and a solubility [7] of 49 µM (≈ 22.9 µg/mL). It also gave a Papp [38] of 0.4 ×10⁻⁶ cm/s, a CLhep predicted [28] of under 1.83 mL/min/kg and an IC50 [39] of 0.0173 µM. The EC50 [40] was 0.09 µM and the EC50 [41] was 0.047 µM.
In the case of `c1cn2cc(-c3ccc4cn[nH]c4c3)nc(Nc3ccc(N4CCN(C5COC5)CC4)cc3)c2n1`, the solubility [2] is reported as over 100 µM, the efflux ratio [37] is reported as 2.9 and the solubility [7] is reported as under 1 µM. For the same compound, the logD [11] was 1.9 to 2.7, the Papp [38] was 5.5 ×10⁻⁶ cm/s and the bioavailability [22] was 42%. For the same compound, the CLhep predicted [28] was 3 mL/min/kg, the IC50 [39] was 0.0092 µM and the EC50 [40] was 0.385 µM. For the same compound, the EC50 [41] was 0.053 µM.
In the case of `c1cn2cc(-c3cnc4c(c3)NCCO4)nc(Nc3ccc(N4CCN(C5COC5)CC4)cc3)c2n1`, the solubility [2] is reported as over 100 µM, the solubility [7] is reported as over 100 µM and the bioavailability [22] is reported as 38%. The CLhep predicted [28] was 4.17 mL/min/kg, the IC50 [39] was 0.0084 µM and the EC50 [40] was 0.089 µM. For the same compound, the EC50 [41] was 0.0468 µM.
Compound `c1cn2cc(-c3cnc4nc[nH]c4c3)nc(Nc3ccc(N4CCN(C5COC5)CC4)cc3)c2n1` has a solubility [2] of over 100 µM, an efflux ratio [37] of 5.8 and a solubility [7] of under 1 µM. For the same compound, the Papp [38] was 2.7 ×10⁻⁶ cm/s, the CLhep predicted [28] was 3 mL/min/kg and the IC50 [39] was 0.0134 µM. For the same compound, the EC50 [40] was 0.309 µM and the EC50 [41] was 0.286 µM.
In the case of `CN(C)C[C@@H]1CN(c2ccc(Nc3nc(-c4ccc5cn[nH]c5c4)cn4ccnc34)cc2)CCO1`, the solubility [2] is reported as 90 µM (≈ 42.2 µg/mL), the efflux ratio [37] is reported as 29 and the solubility [7] is reported as 78 µM (≈ 36.5 µg/mL). The logD [11] was 1.9 to 2.7, the Papp [38] was 0.5 ×10⁻⁶ cm/s and the bioavailability [22] was 2%. For the same compound, the CLhep predicted [28] was 3.83 mL/min/kg, the IC50 [39] was 0.0009 µM and the EC50 [40] was 0.231 µM. For the same compound, the EC50 [41] was 0.109 µM.
Work on `OC1CN(c2ccc(Nc3nc(-c4ccc5cn[nH]c5c4)cn4ccnc34)cc2)C1` yielded a solubility [2] of 78 µM (≈ 31 µg/mL), a solubility [7] of 4 µM (≈ 1.59 µg/mL) and a logD [11] of 1.9 to 2.7. For the same compound, the CLhep predicted [28] was 12.5 mL/min/kg, the IC50 [39] was 0.0113 µM and the EC50 [40] was 0.723 µM. It also gave an EC50 [41] of 0.057 µM.
